≈ marks a conversion by molar mass, not a printed value.

Data set [1] relates to Staphylococcus aureus. Description: Antibacterial activity against Staphylococcus aureus KCTC 503 after 20 hrs by two fold serial dilution assay. Type of data set: functional. The following applies: KCTC 503, 20 h.
Data set [2] has as its system Staphylococcus aureus. Put plainly: Antibacterial activity against Staphylococcus aureus RN4220 after 20 hrs by two fold serial dilution assay. Type of data set: functional. The conditions noted are these: RN4220, 20 h.
The subject of data set [3] is Escherichia coli. Put plainly: Antibacterial activity against Escherichia coli CCARM 1924 after 20 hrs by two fold serial dilution assay. It counts as functional. The conditions noted are these: CCARM 1924, 20 h.
In data set [4] the test system is Escherichia coli. Description: Antibacterial activity against Escherichia coli CCARM 1356 after 20 hrs by two fold serial dilution assay. It counts as functional. The following applies: CCARM 1356, 20 h.
The subject of data set [5] is Staphylococcus aureus. Put plainly: Antibacterial activity against methicillin-resistant Staphylococcus aureus CCARM 3167 after 20 hrs by two fold serial dilution assay. Type of data set: functional. The following applies: CCARM 3167, 20 h.
In data set [6] the test system is Staphylococcus aureus. Description: Antibacterial activity against methicillin-resistant Staphylococcus aureus CCARM 3506 after 20 hrs by two fold serial dilution assay. The following applies: CCARM 3506, 20 h. It counts as functional.
Data set [7] deals with Staphylococcus aureus. Description: Antibacterial activity against quinolone-resistant Staphylococcus aureus CCARM 3505 after 20 hrs by two fold serial dilution assay. It counts as functional. The following applies: CCARM 3505, 20 h.
Data set [8] relates to Staphylococcus aureus. Put plainly: Antibacterial activity against quinolone-resistant Staphylococcus aureus CCARM 3519 after 20 hrs by two fold serial dilution assay. It counts as functional. The conditions noted are these: CCARM 3519, 20 h.
Data set [9] deals with Staphylococcus aureus. Put plainly: Ratio of norfloxacin MIC to compound MIC for methicillin-resistant Staphylococcus aureus CCARM 3167. Type of data set: functional.
Data set [10] has as its system Staphylococcus aureus. Put plainly: Ratio of norfloxacin MIC to compound MIC for methicillin-resistant Staphylococcus aureus CCARM 3506. It counts as functional.
Data set [11] deals with HeLa. Description: Cytotoxicity against human HeLa cells after 48 hrs by MTT assay. It counts as cell-based. Put shortly: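 HeLa cells grown in DMEM with 10% FBS and penicillin-streptomycin at 37 °C in 5% CO₂, passaged three times. About 1 × 10⁴ cells/well were seeded and attached overnight, then given a range of compound concentrations for 48 h. MTT (5 mg/ml stock) was added for 4 h, formazan dissolved in DMSO, and OD read at 570 nm. Run four times; IC50 was the concentration giving 50% growth inhibition.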
A general note: Tetrazolium dyes change colour on reduction, which living cells bring about.

Data set [12] relates to HeLa. Put plainly: Cytotoxicity against human HeLa cells assessed as decrease in cell viability at 1 ug/mL after 48 hrs by MTT assay. It counts as cell-based. Summed up:
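HeLa cells (DMEM, 10% FBS, antibiotics, 37 °C, 5% CO₂) were seeded at about 1 × 10⁴ cells/well, left overnight, then exposed to compound for 48 h. Viability was read by MTT (5 mg/ml stock, 4 h), with formazan dissolved in DMSO and absorbance taken at 570 nm. Assay performed four times.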

Broadly, the MIC is the lowest concentration found to suppress growth. Higher therefore signals a less susceptible organism. With `O=C(O)[C@@H](Cc1ccccc1)N1C(=O)/C(=C/c2cn(-c3ccccc3)nc2-c2ccc(F)cc2)SC1=S`, the MIC in data set [1] was 16 µg/mL (≈ 30.2 µM); in [2] it was 4 µg/mL (≈ 7.55 µM); in data set [3], > 64 µg/mL; in data set [4], > 64 µg/mL; in [5], 1 µg/mL (≈ 1.89 µM); in data set [6], 1 µg/mL (≈ 1.89 µM). Besides, the MIC in data set [7] and in [8] was 1 µg/mL (≈ 1.89 µM) each time. The Ratio in [9] turned out to be 8; in data set [10], 4.
On to `COc1ccc(-c2nn(-c3ccccc3)cc2/C=C2\SC(=S)N([C@H](Cc3ccccc3)C(=O)O)C2=O)cc1`, for which the MIC in data set [1] was 16 µg/mL (≈ 29.5 µM); in [2], 4 µg/mL (≈ 7.38 µM); in data set [3] it was > 64 µg/mL; in data set [4], > 64 µg/mL; in data set [5] it was 4 µg/mL (≈ 7.38 µM); in [6] it was 4 µg/mL (≈ 7.38 µM). In addition, the MIC was 4 µg/mL (≈ 7.38 µM) in [7] and 8 µg/mL (≈ 14.8 µM) in [8].
For the compound `COc1ccccc1-c1nn(-c2ccccc2)cc1/C=C1\SC(=S)N([C@H](Cc2ccccc2)C(=O)O)C1=O`, the MIC in [1] is 16 µg/mL (≈ 29.5 µM); in [2], 2 µg/mL (≈ 3.69 µM); in [3], > 64 µg/mL; in [4], > 64 µg/mL; in data set [5] it was 16 µg/mL (≈ 29.5 µM); in [6] it was 16 µg/mL (≈ 29.5 µM). For the same compound, the MIC in data set [7] and in [8] was 16 µg/mL (≈ 29.5 µM) throughout.
What is called IC50 is the point on the concentration scale where inhibition reaches its midpoint. High values mean a need for much substance, low ones inhibition by little substance. Take `Cc1ccc(-c2nn(-c3ccccc3)cc2/C=C2\SC(=S)N([C@H](Cc3ccccc3)C(=O)O)C2=O)cc1`: the MIC was 1 µg/mL (≈ 1.9 µM) in data set [1]; 2 µg/mL (≈ 3.8 µM) in data set [2]; > 64 µg/mL in [3]; > 64 µg/mL in data set [4]; 1 µg/mL (≈ 1.9 µM) in data set [5]; 1 µg/mL (≈ 1.9 µM) in data set [6]. Moreover, the MIC in data set [7] and in [8] was 1 µg/mL (≈ 1.9 µM) throughout. Further, the Ratio is listed as 8 in data set [9] and 4 in data set [10]. The half-maximal inhibitory concentration (IC50) in data set [11] is 20.2 µg/mL (≈ 38.4 µM). The Activity result in [12] is listed as “Non-toxic”.
In the case of `O=C(O)[C@@H](Cc1ccccc1)N1C(=O)/C(=C/c2cn(-c3ccccc3)nc2-c2cccc(Br)c2)SC1=S`, the MIC is 8 µg/mL (≈ 13.5 µM) in data set [1]; 2 µg/mL (≈ 3.39 µM) in data set [2]; > 64 µg/mL in data set [3]; > 64 µg/mL in data set [4]; 4 µg/mL (≈ 6.77 µM) in data set [5]; 4 µg/mL (≈ 6.77 µM) in data set [6]. The MIC in data set [7] and in data set [8] was 4 µg/mL (≈ 6.77 µM) in each case.
As for `O=C(O)[C@@H](Cc1ccccc1)N1C(=O)/C(=C/c2cn(-c3ccccc3)nc2-c2ccc(Cl)cc2Cl)SC1=S`, the minimum inhibitory concentration (MIC) in data set [1] was 2 µg/mL (≈ 3.45 µM); in data set [2] it was 2 µg/mL (≈ 3.45 µM); in data set [3], > 64 µg/mL; in data set [4], > 64 µg/mL; in data set [5], 1 µg/mL (≈ 1.72 µM); in [6] it was 1 µg/mL (≈ 1.72 µM). Also, the figures for the minimum inhibitory concentration (MIC) in [7] and in data set [8] were 2 µg/mL (≈ 3.45 µM) and 1 µg/mL (≈ 1.72 µM), respectively. In addition, the Ratio in [9] was determined as 8; in [10], 4.
With `O=C(O)[C@@H](Cc1ccccc1)N1C(=O)/C(=C/c2cn(-c3ccccc3)nc2-c2ccc3ccccc3c2)SC1=S`, the MIC in [1] is 16 µg/mL (≈ 28.5 µM); in data set [2] it was 2 µg/mL (≈ 3.56 µM); in data set [3], > 64 µg/mL; in data set [4] it was > 64 µg/mL; in data set [5], 16 µg/mL (≈ 28.5 µM); in [6] it was 16 µg/mL (≈ 28.5 µM). Further, the MIC in data set [7] and in [8] was 16 µg/mL (≈ 28.5 µM) in each case.
Regarding `COc1cccc(-c2nn(-c3ccccc3)cc2/C=C2\SC(=S)N([C@H](Cc3ccccc3)C(=O)O)C2=O)c1`, the MIC was 16 µg/mL (≈ 29.5 µM) in data set [1]; 4 µg/mL (≈ 7.38 µM) in data set [2]; > 64 µg/mL in data set [3]; > 64 µg/mL in data set [4]; 16 µg/mL (≈ 29.5 µM) in data set [5]; 16 µg/mL (≈ 29.5 µM) in [6]. Moreover, the MIC in data set [7] and in data set [8] was 16 µg/mL (≈ 29.5 µM) in each case.

For the origin of these results see ChEMBL document CHEMBL2150942, “Synthesis and antibacterial activity of novel 1,3-diphenyl-1H-pyrazoles functionalized with phenylalanine-derived rhodanines” (Eur J Med Chem, 2012).
